One compound from ChEMBL document CHEMBL3808357, “Discovery of N-(3-((1-Isonicotinoylpiperidin-4-yl)oxy)-4-methylphenyl)-3-(trifluoromethyl)benzamide (CHMFL-KIT-110) as a Selective, Potent, and Orally Available Type II c-KIT Kinase Inhibitor for Gastrointestinal Stromal Tumors (GISTs)” (J Med Chem, 2016) can be followed below.

For series [1], the target named is Mast/stem cell growth factor receptor Kit (Homo sapiens) (UniProt P10721). The series can be described thus: Inhibition of cKIT in human GISTT1 cells assessed as suppression of AKT phosphorylation at S473 up to 10 uM after 2 hrs by Western blot analysis. The class given is cell-based. In general terms: In western blotting, separated proteins are transferred to a membrane and probed.

Series [2] has the same target. The series can be described thus: Inhibition of cKIT in human GIST882 cells assessed as suppression of ERK phosphorylation at T202/Y204 up to 10 uM after 2 hrs by Western blot analysis. The class given is cell-based.
Series [3] has the same target. The series can be described thus: Inhibition of cKIT autophosphorylation at Y823 in human GIST48B cells up to 10 uM after 2 hrs by Western blot analysis. The class given is cell-based.
Series [4] addresses Platelet-derived growth factor receptor alpha (Homo sapiens) (UniProt P16234). The series can be described thus: Inhibition of PDGFRalpha phosphorylation at Y849 in human GIST882 cells up to 10 uM after 2 hrs by Western blot analysis. The class given is cell-based. Summed up:
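Cells were washed in cold PBS, lysed in RIPA and immunoblotted for phospho and total proteins, including pPDGFRα Y849/PDGFRβ Y857 and β-actin.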

Series [5] concerns GIST882. The series can be described thus: Induction of apoptosis in human GIST882 cells assessed as caspase 3 cleavage up to 3 uM after 72 hrs by Western blot analysis. The class given is functional, cell-based.
Series [6] is described as follows: Cell cycle arrest in human GISTT1 cells at 0.3 to 3 uM after 24 hrs by propidium iodide/RNase staining based flow cytometric analysis. The class given is functional. Summed up:
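Cells were then fixed in 70% cold ethanol at −20 °C overnight, stained with PI/RNase buffer and analysed by flow cytometry.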
On the technique in general: A flow cytometer gives signals particle by particle.

Series [7] is described as follows: Cmax in Sprague-Dawley rat plasma at 1 mg/kg, iv. Also noted: dose 1 mg/kg, route intravenous. The class given is ADME, organism-based. Summed up:
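Male Sprague-Dawley rats, 8 weeks old, fasted overnight, dosed iv or orally. Formulation was 5% DMSO/40% PEG400/55% saline at 1 mg/mL. Blood (~0.2 mL) was drawn from the jugular vein into heparin. Sampling: iv at 1 min to 8 h; oral at 5 min to 24 h. Plasma was separated by centrifugation at 2−8 °C and stored at −80 °C.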

Series [8] deals with Macrophage colony-stimulating factor 1 receptor (Homo sapiens, UniProt P07333). The series can be described thus: Inhibition of human wild type partial length CSF1R expressed in bacterial expression system assessed as residual activity at 1 uM by KinomeScan method. Summed up:
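KinomeScan competitive binding panel of 468 kinases and mutants, compound tested at 1 μM; read-out is percent activity remaining (binding relative to control).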

The test system of series [9] is Mast/stem cell growth factor receptor Kit (Homo sapiens), P10721 [V559D]. Put plainly: Inhibition of Tel-fused cKIT V559D mutant (unknown origin) transfected in mouse BAF3 cells assessed as decrease in cell proliferation after 72 hrs by celltiter-glo/CCK8 assay. The class given is cell-based. Summed up: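 Stable BaF3 lines made by retroviral transduction with mutagenized TEL-KIT MSCV vectors, puromycin selection 48 h, then gradual IL-3 withdrawal until IL-3-independent; grown in RPMI 1640 with 10% FBS. Cells at 1 to 3 × 10⁴ cells/mL exposed to a concentration series for 72 h; viability read by CellTiter-Glo luminescence or CCK-8 absorbance (450/655 nm); GI50 from triplicate testing.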
(In general: In ATP-based viability assays light output follows the ATP content of the culture.)

The nature of series [10]: Antiproliferative activity against CHL cells assessed as reduction in cell viability after 72 hrs by celltiter-glo/CCK8 assay. The conditions noted are these: chinese hamster. The class given is cell-based, Cricetulus griseus. Summed up: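 Cells were seeded at 1 to 3 × 10⁴ cells/mL with serial compound concentrations and incubated 72 h at 37 °C, 5% CO₂. Viability was read by CellTiter-Glo luminescence or CCK-8 absorbance (450/655 nm). GI50 values are from triplicate testing. GIST-T1 and CHO were grown in DMEM/10% FBS; GIST-882, GIST-48B and MV4-11 in IMDM/10% FBS; other lines in RPMI 1640/10% FBS.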

Series [11] concerns the target Mast/stem cell growth factor receptor Kit (Homo sapiens) (UniProt P10721). Put plainly: Inhibition of cKIT autophosphorylation at Y823 in human GISTT1 cells up to 10 uM after 2 hrs by Western blot analysis. The class given is cell-based.

Calls of active or inactive are those of the source. No cut-off for these calls is given here.

Chain of Mast/stem cell growth factor receptor Kit (Homo sapiens) (P10721 whole entry): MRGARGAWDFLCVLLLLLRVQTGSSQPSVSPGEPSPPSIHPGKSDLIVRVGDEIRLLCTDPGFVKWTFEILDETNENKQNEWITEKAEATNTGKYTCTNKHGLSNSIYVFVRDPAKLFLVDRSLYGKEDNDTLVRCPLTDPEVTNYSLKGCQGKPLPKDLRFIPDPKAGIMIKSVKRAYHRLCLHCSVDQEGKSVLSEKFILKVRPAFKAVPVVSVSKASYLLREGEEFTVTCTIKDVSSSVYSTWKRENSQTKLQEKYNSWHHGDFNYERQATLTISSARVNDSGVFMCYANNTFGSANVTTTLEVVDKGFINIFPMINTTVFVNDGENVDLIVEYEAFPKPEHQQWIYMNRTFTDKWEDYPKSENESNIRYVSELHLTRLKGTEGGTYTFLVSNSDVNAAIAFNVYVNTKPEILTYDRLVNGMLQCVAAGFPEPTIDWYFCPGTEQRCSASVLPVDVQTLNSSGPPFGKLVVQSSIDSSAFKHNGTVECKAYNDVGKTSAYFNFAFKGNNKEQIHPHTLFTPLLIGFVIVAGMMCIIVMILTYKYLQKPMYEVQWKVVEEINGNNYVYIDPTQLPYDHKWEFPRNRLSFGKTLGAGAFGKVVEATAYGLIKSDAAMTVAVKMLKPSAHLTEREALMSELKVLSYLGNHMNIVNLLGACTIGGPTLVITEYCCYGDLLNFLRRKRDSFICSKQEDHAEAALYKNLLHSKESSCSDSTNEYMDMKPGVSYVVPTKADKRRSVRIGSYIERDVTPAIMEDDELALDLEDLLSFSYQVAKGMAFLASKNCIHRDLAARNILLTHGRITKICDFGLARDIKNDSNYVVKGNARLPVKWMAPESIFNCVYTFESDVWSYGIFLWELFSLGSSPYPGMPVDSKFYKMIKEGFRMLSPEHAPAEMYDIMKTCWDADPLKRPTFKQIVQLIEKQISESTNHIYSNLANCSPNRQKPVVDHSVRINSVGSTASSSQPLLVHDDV
Chain of Mast/stem cell growth factor receptor Kit (Homo sapiens), P10721 [V559D] (P10721 whole entry V559D, the tested form may be a part): as the sequence (P10721 whole entry) above, with V559D counted along it
Chain of Platelet-derived growth factor receptor alpha (Homo sapiens) (P16234 whole entry): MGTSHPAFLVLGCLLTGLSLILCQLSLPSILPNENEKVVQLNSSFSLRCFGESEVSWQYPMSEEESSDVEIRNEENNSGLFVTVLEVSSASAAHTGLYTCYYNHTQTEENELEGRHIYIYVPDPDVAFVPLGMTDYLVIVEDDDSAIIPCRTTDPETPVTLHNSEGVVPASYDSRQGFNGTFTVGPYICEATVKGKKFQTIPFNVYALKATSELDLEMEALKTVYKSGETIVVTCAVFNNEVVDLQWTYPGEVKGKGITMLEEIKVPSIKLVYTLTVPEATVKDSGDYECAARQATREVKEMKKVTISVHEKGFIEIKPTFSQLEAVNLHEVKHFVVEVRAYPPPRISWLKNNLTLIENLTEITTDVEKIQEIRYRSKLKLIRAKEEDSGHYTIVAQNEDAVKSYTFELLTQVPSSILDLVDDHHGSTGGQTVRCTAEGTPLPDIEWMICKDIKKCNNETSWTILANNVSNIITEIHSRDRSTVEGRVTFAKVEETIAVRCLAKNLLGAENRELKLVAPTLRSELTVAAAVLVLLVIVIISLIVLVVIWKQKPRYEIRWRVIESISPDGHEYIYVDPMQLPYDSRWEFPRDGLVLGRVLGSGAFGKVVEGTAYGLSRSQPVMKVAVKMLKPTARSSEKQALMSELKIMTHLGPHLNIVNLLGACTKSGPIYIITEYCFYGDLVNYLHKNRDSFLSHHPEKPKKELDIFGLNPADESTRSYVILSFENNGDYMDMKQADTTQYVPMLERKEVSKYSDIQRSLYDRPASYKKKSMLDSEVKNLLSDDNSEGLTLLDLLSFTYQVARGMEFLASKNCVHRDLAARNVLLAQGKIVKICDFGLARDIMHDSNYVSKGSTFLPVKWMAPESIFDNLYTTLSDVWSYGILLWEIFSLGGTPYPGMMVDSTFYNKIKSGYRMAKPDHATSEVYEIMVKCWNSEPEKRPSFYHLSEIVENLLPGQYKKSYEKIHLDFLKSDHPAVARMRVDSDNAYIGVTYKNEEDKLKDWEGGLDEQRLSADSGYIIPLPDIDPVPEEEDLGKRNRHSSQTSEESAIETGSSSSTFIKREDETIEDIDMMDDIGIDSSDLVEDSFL
Chain of Macrophage colony-stimulating factor 1 receptor (P07333 whole entry): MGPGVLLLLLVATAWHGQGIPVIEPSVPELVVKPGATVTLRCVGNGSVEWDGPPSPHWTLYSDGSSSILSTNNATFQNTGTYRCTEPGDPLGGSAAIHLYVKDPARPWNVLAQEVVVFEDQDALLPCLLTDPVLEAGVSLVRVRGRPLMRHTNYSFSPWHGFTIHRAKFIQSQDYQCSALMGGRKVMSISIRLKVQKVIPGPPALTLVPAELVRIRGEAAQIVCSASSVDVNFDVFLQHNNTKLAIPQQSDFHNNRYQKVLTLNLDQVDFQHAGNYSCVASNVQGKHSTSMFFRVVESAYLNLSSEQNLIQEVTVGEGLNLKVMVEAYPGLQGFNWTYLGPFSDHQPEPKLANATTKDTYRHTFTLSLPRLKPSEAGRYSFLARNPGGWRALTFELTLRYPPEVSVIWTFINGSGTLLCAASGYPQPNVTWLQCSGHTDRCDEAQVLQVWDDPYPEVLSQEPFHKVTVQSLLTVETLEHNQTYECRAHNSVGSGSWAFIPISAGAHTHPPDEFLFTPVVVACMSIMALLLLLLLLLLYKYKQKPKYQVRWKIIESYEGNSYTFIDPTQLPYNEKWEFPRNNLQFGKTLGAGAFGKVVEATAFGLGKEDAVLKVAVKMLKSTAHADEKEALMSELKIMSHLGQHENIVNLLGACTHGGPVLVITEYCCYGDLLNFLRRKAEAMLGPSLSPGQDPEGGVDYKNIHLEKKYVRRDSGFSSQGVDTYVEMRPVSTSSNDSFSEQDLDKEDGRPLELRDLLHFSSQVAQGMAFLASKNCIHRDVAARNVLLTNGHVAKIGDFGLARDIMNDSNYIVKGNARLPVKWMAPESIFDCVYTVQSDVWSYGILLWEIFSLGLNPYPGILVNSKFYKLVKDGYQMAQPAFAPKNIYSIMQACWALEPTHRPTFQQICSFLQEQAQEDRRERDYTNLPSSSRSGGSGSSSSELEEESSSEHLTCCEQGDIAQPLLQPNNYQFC

As usually defined, the Cmax is the highest concentration seen after dosing. The GI50 is the concentration giving 50% growth inhibition. As for `Cc1ccc(NC(=O)c2cccc(C(F)(F)F)c2)cc1OC1CCN(C(=O)c2ccncc2)CC1`, the inhibition result in series [1], in series [2], in series [4] and in series [11] was “Active” each time. In series [3], the inhibition result is “inactive”. Further, the result in series [5] and in series [6] was Active. For the same compound, the Cmax in series [7] was determined as 511 ng/mL. In addition, in [8], the Activity amounted to 0.6%. Besides, the GI50 in series [9] stood at 40 nM. The GI50 at 72 h in [10] is above 10000 nM.
